From ChEMBL document CHEMBL4049428, “Exploring Derivatives of Quinazoline Alkaloid l-Vasicine as Cap Groups in the Design and Biological Mechanistic Evaluation of Novel Antitumor Histone Deacetylase Inhibitors” (J Med Chem, 2017)
Activity calls are given as the source filed them. The calls are words filed in the database; no cut-off is given here.

Columns and labels:
Homo sapiens = species: Homo sapiens; assay: Inhibition of HDAC in human HeLa nuclear extract up to 2 uM using Boc-Lys(Ac)-AMC as substrate measured after 30 mins by fluorometric analysis
MOLT-4 [1] = assay: Induction of mitochondrial membrane potential loss in human MOLT4 cells assessed as intact mitochondrial membrane potential at 1 uM measured after 48 hrs by Rh123 dye-based flow cytometric analysis (reference value: 90.4%); type: functional
Summary of the method: (§1)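 Cells seeded in 6-well plates 2-4 h, then 48 h with compound; Rh-123 1 µM added for the final half hour; cells centrifuged, washed twice in PBS, resuspended in PBS, and Ψm loss quantified by flow cytometry as percentage of cells.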

P388 [2] = assay: Antitumor activity against mouse P388 cells implanted in CDF1 mouse assessed as increase in median survival time at 50 mg/kg, ip administered for 9 consecutive days; type: functional
Summary of the method: (§2)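 P388 leukemia cells were harvested from 6–7-day-old ascites grown in the peritoneum of female DBA/2 mice. Female CDF1 mice (18–23 g) received 5×10^5 cells i.p. on day 0. Next day they were randomized into groups of 7 and dosed i.p. daily for 9 consecutive days; controls got 0.2 ml normal saline. Mortality was followed to day 18, with median survival time and %T/C calculated.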

HL-60 [3] = assay: Induction of mitochondrial membrane potential loss in human HL60 cells at 1 uM measured after 48 hrs by Rh123 dye-based flow cytometric analysis (reference value: 5.6%); type: functional; summary of the method: as §1
MOLT-4 [4] = assay: Induction of mitochondrial membrane potential loss in human MOLT4 cells at 1 uM measured after 48 hrs by Rh123 dye-based flow cytometric analysis (reference value: 9.6%); type: functional; summary of the method: as §1
MIA PaCa-2 [5] = assay: Cytotoxicity against human MIAPaCa2 cells assessed as growth inhibition after 48 hrs by MTT assay; type: functional, cell-based; conditions: MIA PaCa-2, 48 h
Summary of the method: (§3)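 MTT assay, 48 h exposure; adherent lines seeded 12 h and suspension lines 4 h before compound. Media: RPMI-1640/10% FCS (THP-1, HL-60, Colo-205, Caco-2, A549), DMEM/10% FCS (A549, MIAPaCa-2, MCF-7). MTT 4 h, formazan dissolved in DMSO, absorbance 570 nm. Mean ± S.D of three experiments in triplicate; SAHA 5 µM reference.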

HL-60 [6] = assay: Induction of mitochondrial membrane potential loss in human HL60 cells assessed as intact mitochondrial membrane potential at 1 uM measured after 48 hrs by Rh123 dye-based flow cytometric analysis (reference value: 91.3%); type: functional; summary of the method: as §1
COLO 205 = assay: Cytotoxicity against human COLO205 cells assessed as growth inhibition at 10 uM after 48 hrs by MTT assay; type: functional; conditions: COLO 205, 48 h, read-out: GI; summary of the method: as §3
THP-1 = assay: Cytotoxicity against human THP1 cells assessed as growth inhibition at 10 uM after 48 hrs by MTT assay; type: functional; conditions: THP-1, 48 h, read-out: GI; summary of the method: as §3
A549 = assay: Cytotoxicity against human A549 cells assessed as growth inhibition at 10 uM after 48 hrs by MTT assay; type: functional; conditions: A549, 48 h, read-out: GI; summary of the method: as §3
MIA PaCa-2 [7] = assay: Cytotoxicity against human MIAPaCa2 cells assessed as growth inhibition at 10 uM after 48 hrs by MTT assay; type: functional; conditions: MIA PaCa-2, 48 h, read-out: GI; summary of the method: as §3
HL-60 [8] = assay: Cytotoxicity against human HL60 cells assessed as growth inhibition at 10 uM after 48 hrs by MTT assay; type: functional; conditions: HL-60, 48 h, read-out: GI; summary of the method: as §3
PC-3 = assay: Cytotoxicity against human PC3 cells assessed as growth inhibition at 10 uM after 48 hrs by MTT assay; type: functional; conditions: PC-3, 48 h, read-out: GI
Caco-2 = assay: Cytotoxicity against human Caco2 cells assessed as growth inhibition at 10 uM after 48 hrs by MTT assay; type: functional; conditions: Caco-2, 48 h, read-out: GI; summary of the method: as §3
MOLT-4 [9] = assay: Cytotoxicity against human MOLT4 cells assessed as growth inhibition at 10 uM after 48 hrs by MTT assay; type: functional; conditions: MOLT-4, 48 h, read-out: GI
MCF7 = assay: Cytotoxicity against human MCF7 cells assessed as growth inhibition at 10 uM after 48 hrs by MTT assay; type: functional; conditions: MCF7, 48 h, read-out: GI; summary of the method: as §3
P388 [10] = assay: Antitumor activity against mouse P388 cells implanted in CDF1 mouse assessed as increase in median survival time at 20 mg/kg, ip administered for 9 consecutive days; type: functional, organism-based; summary of the method: as §2

Q: Which inhibition (Homo sapiens) does the source give for `O=C(CCCCCCCC(=O)N[C@@H]1CCN(Cc2ccccc2)C1)NO` here?
A: inactive

Q: With `O=C(CCCCCCCC(=O)N[C@H]1CCN(Cc2ccccc2)C1)NO` as the molecule, how does the inhibition (Homo sapiens) read?
A: inactive

Q: Which inhibition (Homo sapiens) does the source give for `O=C(CCCCCCC(=O)N[C@@H]1CCN(Cc2ccccc2)C1)NO` here?
A: inactive

Q: For `O=C(CCCCC(=O)N[C@H]1CCN(Cc2ccccc2)C1)NO`, which inhibition (Homo sapiens) is on record?
A: inactive

Q: With `O=C(CCCC(=O)N[C@H]1CCN(Cc2ccccc2)C1)NO` as the molecule, how does the inhibition (Homo sapiens) read?
A: inactive

Q: How did the inhibition (Homo sapiens) turn out when `O=C(CCCCCCC(=O)N[C@H]1CCN(Cc2ccccc2)C1)NO` was run?
A: inactive

Q: How did the Activity (MOLT-4 [1]) turn out when `O=C(CCCCCCC(=O)Nc1ccccc1)NO` [VORINOSTAT] was run?
A: 71.6%

Q: What about the Activity (P388 [2]) of the same molecule?
A: Active

Q: What about the Activity (HL-60 [3]) of the same molecule?
A: 12.9%

Q: And the Activity (MOLT-4 [4])?
A: 28.4%

Q: What about the IC50 (MIA PaCa-2 [5]) of the same molecule?
A: 2200 nM

Q: And the Activity (HL-60 [6])?
A: 75.6%

Q: For `O=C(CCCCCCCC(=O)Nc1ccccc1CN1CC[C@H](O)C1)NO`, which inhibition of growth at 10 µM (COLO 205) is on record?
A: 7%

Q: What about the inhibition of growth at 10 µM (THP-1) of the same molecule?
A: 17%

Q: And the inhibition (Homo sapiens)?
A: Active

Q: And the inhibition of growth at 10 µM (A549)?
A: 5%

Q: What about the inhibition of growth at 10 µM (MIA PaCa-2 [7]) of the same molecule?
A: 2%

Q: What about the inhibition of growth at 10 µM (HL-60 [8]) of the same molecule?
A: 6%

Q: And the inhibition of growth at 10 µM (PC-3)?
A: 12%

Q: And the inhibition of growth at 10 µM (Caco-2)?
A: 5%

Q: What about the inhibition of growth at 10 µM (MOLT-4 [9]) of the same molecule?
A: 30%

Q: What about the inhibition of growth at 10 µM (MCF7) of the same molecule?
A: 3%

Q: Which inhibition (Homo sapiens) does the source give for `O=C(CCCC(=O)N[C@@H]1CCN(Cc2ccccc2)C1)NO` here?
A: inactive

Q: Which Activity (P388 [10]) does the source give for `O=c1[nH]cc(F)c(=O)[nH]1` here?
A: Active

Q: With `O=C(CCCCC(=O)N[C@@H]1CCN(Cc2ccccc2)C1)NO` as the molecule, how does the inhibition (Homo sapiens) read?
A: inactive

Q: Which inhibition of growth at 10 µM (COLO 205) does the source give for `O=C(CCCC(=O)Nc1ccccc1CN1CC[C@H](O)C1)NO` here?
A: 26%

Q: What about the inhibition of growth at 10 µM (THP-1) of the same molecule?
A: 3%

Q: What about the inhibition (Homo sapiens) of the same molecule?
A: Active

Q: And the inhibition of growth at 10 µM (A549)?
A: 5%

Q: What about the inhibition of growth at 10 µM (MIA PaCa-2 [7]) of the same molecule?
A: 4%

Q: And the inhibition of growth at 10 µM (HL-60 [8])?
A: 3%

Q: And the inhibition of growth at 10 µM (PC-3)?
A: 2%

Q: And the inhibition of growth at 10 µM (Caco-2)?
A: 1%

Q: And the inhibition of growth at 10 µM (MOLT-4 [9])?
A: 27%

Q: What about the inhibition of growth at 10 µM (MCF7) of the same molecule?
A: 5%

Q: How did the inhibition of growth at 10 µM (COLO 205) turn out when `O=C(CCCCC(=O)Nc1ccccc1CN1CC[C@H](O)C1)NO` was run?
A: 22%

Q: And the inhibition of growth at 10 µM (THP-1)?
A: 37%

Q: And the inhibition (Homo sapiens)?
A: Active

Q: And the inhibition of growth at 10 µM (A549)?
A: 19%

Q: What about the inhibition of growth at 10 µM (MIA PaCa-2 [7]) of the same molecule?
A: 12%

Q: What about the inhibition of growth at 10 µM (HL-60 [8]) of the same molecule?
A: 29%

Q: What about the inhibition of growth at 10 µM (PC-3) of the same molecule?
A: 15%

Q: And the inhibition of growth at 10 µM (Caco-2)?
A: 31%

Q: What about the inhibition of growth at 10 µM (MOLT-4 [9]) of the same molecule?
A: 38%

Q: And the inhibition of growth at 10 µM (MCF7)?
A: 26%
